# The campaign covered roughly 310,000 compounds. About 1,500 (0.48%) were called active.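 Rule for the calls: active = B-score above 5 SD of library B-scores, and initial fluorescence ratio not above library mean plus 5 SD; inactive = the rest.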 This excerpt belongs to a sample that is enriched for actives.
# Target: Short transient receptor potential channel 4 (Mus musculus) (UniProt Q9QUQ5)
# Experiment: TRPC4 cation channel opening, calcium rise – Fluo4 calcium, HEK293 TRPC4beta/mu-opioid cells, primary screen (AID 2237);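 for B-score: positive B-score marks a calcium rise read as TRPC4 activation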
# Details: Fluo4 calcium fluorescence, at 10 µM; active compounds read high
# How it was run: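 system = HEK293 cells stably co-expressing mouse TRPC4beta and mu-opioid receptor | schedule = Fluo4 dye loading 45 min at room temperature, 110 s recording | measure = B-scored integrated calcium fluorescence ratio | signal = Fluo4 calcium-sensitive dye fluorescence, kinetic, 1 Hz baseline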
# Sequence of Short transient receptor potential channel 4 (Mus musculus) (Q9QUQ5 whole entry, looked up): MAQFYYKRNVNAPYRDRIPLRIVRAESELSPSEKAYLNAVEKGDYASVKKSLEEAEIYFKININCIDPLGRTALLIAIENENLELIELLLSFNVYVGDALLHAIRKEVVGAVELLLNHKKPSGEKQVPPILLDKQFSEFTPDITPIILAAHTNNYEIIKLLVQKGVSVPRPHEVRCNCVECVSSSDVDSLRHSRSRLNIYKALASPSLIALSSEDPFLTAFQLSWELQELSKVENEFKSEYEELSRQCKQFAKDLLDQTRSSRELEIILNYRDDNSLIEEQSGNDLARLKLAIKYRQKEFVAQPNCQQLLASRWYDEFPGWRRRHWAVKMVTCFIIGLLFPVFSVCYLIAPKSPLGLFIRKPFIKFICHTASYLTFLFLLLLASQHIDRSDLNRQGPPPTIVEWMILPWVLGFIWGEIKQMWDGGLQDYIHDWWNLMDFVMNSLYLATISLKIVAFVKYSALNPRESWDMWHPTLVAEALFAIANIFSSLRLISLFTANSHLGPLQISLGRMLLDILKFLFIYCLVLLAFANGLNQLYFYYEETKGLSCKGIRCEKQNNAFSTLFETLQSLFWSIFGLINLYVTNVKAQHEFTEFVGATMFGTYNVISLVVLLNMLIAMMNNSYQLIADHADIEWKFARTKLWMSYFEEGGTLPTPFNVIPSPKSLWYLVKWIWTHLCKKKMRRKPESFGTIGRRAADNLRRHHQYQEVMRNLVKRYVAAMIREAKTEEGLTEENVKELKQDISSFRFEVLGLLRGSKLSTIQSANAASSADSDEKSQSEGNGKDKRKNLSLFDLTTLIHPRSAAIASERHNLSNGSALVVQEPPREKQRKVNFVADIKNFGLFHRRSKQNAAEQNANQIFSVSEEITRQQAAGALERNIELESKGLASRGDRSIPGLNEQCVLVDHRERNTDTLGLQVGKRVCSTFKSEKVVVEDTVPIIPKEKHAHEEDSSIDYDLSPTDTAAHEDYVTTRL
row,Structure (SMILES),B-score
1,CCCN(CCC)CCCNC(=O)CNC(=O)c1nn(-c2ccc(OC)cc2)c(=O)c2ccccc12,93 (active)
2,Cc1[nH]c2ccccc2c1-c1ccc(Cl)nn1,inactive
3,O=C(COc1ccccc1Cl)N1CCCCCCC1,inactive
4,COc1ccc(-c2nn(-c3ccccc3)cc2C(=O)Nc2nc(CC(C)=O)ns2)cc1,inactive
5,O=C1CCCc2c1nc(-c1cccc(Cl)c1)n2O,inactive
6,CCOc1ccc(N(CC(=O)NCCOc2ccccc2OC)S(=O)(=O)c2ccccc2)cc1,inactive
7,COc1cccc(CC2(CO)CCCN(Cc3nc(-c4cccs4)oc3C)C2)c1 (centres undefined),inactive
8,CN1CCN(NC(=O)Nc2ccc(Br)cc2)CC1,inactive
9,Cc1nc(/N=C(\N)NC(=O)NC2CCCCC2)nc2ccccc12,90 (active)
10,O=C(NCCc1ccccn1)c1ccc(COc2ccccc2)o1,120 (active)
11,CCCn1c(CCNc2nc(-c3ccc(OC)cc3)cs2)nc2ccccc21,inactive
12,Cn1c(CCNS(=O)(=O)c2ccc(F)cc2)nnc1SCc1cccnc1,inactive
13,c1ccc(-c2ccccc2OCCN2CCCCC2)cc1,inactive
14,CC12CCC(C(=O)N(NC(=O)c3ccccc3O)C1=O)C2(C)C (centres undefined),inactive
15,O=C(NNC(=S)NCc1ccccc1)c1ccc(OC(F)F)cc1,inactive
16,COc1cccc(NC(=O)CN2CCN(CC(=O)Nc3ccccc3Cl)CC2)c1,inactive
17,OCCC#Cc1ccc(CN2CCN(Cc3ccsc3)C(CCO)C2)cc1 (centres undefined),inactive
18,CCN(c1ccccc1)S(=O)(=O)c1ccc2[nH]c(=O)[nH]c2c1,inactive
19,CCC(=O)Nc1nnc(S(=O)(=O)N(CC(C)C)c2ccccc2)s1,inactive
20,Cc1ccc(C23CC4CC(CC(C(=O)NCC(=O)O)(C4)C2)C3)cc1,inactive
21,C=CCNC(=O)C12CC3CC(C1)CC(C(=O)NCC=C)(C3)C2,inactive
22,CC(C)Oc1c(Br)cc(Br)cc1/C=N/NC(N)=S,inactive

row,Structure (SMILES),B-score
1,O=c1c2cc(Br)ccc2nc(-c2cccc(Cl)c2)n1O,121 (active)
2,CCc1ccccc1NC(=O)c1cc(-c2ccc3c(c2)OCO3)on1,inactive
3,CN(CCO)S(=O)(=O)c1ccc2c(c1)C(=O)c1cc(S(=O)(=O)N(C)CCO)ccc1-2,inactive
4,CCOC(=O)c1ccccc1NC(=O)c1c(N)n(C)c(=O)[nH]c1=O,inactive
5,COc1ccc(-n2nc(C(=O)NCC(=O)N3CCC(C(N)=O)CC3)c3ccccc3c2=O)cc1OC,inactive
6,Cc1ccc(NC(=O)c2csc3c2CCCC3)cc1,inactive
7,N#CC1(NC(=O)COC(=O)CCN=C2NS(=O)(=O)c3ccccc32)CCCCC1,inactive
8,COc1ccc(/C=N/N(C)C2=NS(=O)(=O)c3ccccc32)cc1OC,inactive
9,O=C(CCCN=C1NS(=O)(=O)c2ccccc21)OCC(=O)c1ccc(F)c(F)c1,50 (active)
10,Cc1ccc(OCC(=O)NNC(=S)NCc2ccccc2)cc1,inactive
11,COc1cc(C(=O)Nn2c(CC(C)C)nc3ccccc3c2=O)cc(OC)c1OC,inactive
12,COc1ccc(C2CC(c3ccc(Cl)cc3Cl)Nc3nc(N)nn32)cc1OC (centres undefined),inactive
13,COc1ccc(Cl)cc1S(=O)(=O)N1CCC(O)(c2ccc(Cl)cc2)CC1,inactive
14,OCCNCCOc1ccc(Cl)c(Cl)c1,70 (active)
15,CCCCN(CC)CCCNC(=O)CS(=O)(=O)Cc1nc(-c2cccc(OC)c2)oc1C,56 (active)
16,CCCCSc1[nH]c(=O)c(C(=O)OCC)cc1C#N,56 (active)
17,CC(C[N+](C)(C)C)OC(N)=O (centres undefined),inactive
18,O=C(NC1CCN(S(=O)(=O)c2ccc(F)cc2)CC1)c1ccccc1,inactive
19,CCOC(=O)c1ccc(NC(=O)c2c(NCc3ccccc3)[nH]c(=O)[nH]c2=O)cc1,inactive
20,COc1ccc(CCN2C(=O)C3CC=C(C)CC3C2=O)cc1OC (centres undefined),inactive
21,Cc1ccc(S(=O)(=O)N2CCC(N3CCCCCC3)CC2)cc1,inactive
22,CC1CCCN(S(=O)(=O)c2ccc(C(=O)Nc3nnc(-c4ccncc4)o3)cc2)C1 (centres undefined),inactive

row,Structure (SMILES),B-score
1,COc1ccc(N2C(=O)NC(NS(=O)(=O)c3ccc(Cl)cc3)(C(F)(F)F)C2=O)cc1 (centres undefined),inactive
2,CCOc1ccc(CN2CCNC(=O)C2CC(=O)NCCCC2CCCC2)cc1 (centres undefined),inactive
3,CC(O)CN(Cc1ccc(Cl)cc1)CC(C)O (centres undefined),inactive
4,COC(=O)C1CCCCN1C(=O)c1ccc(OC2CCN(C(C)=O)CC2)c(OC)c1 (centres undefined),inactive
5,CSc1ccc(S(=O)(=O)N2CCC(C(=O)NCCc3ccccc3)CC2)cc1,inactive
6,CCN(CC)CCN(C(=O)c1cc(Cl)sc1Cl)c1nc2cc3c(cc2s1)OCO3,inactive
7,Cc1cc(C)cc(C(=O)N(CCc2ccccc2)C2=CC3CCC(C2)N3C)c1 (centres undefined),75 (active)
8,CS(=O)(=O)N(CC(=O)Nc1ccc(Cl)c(Cl)c1)C1CCCCC1,inactive
9,COc1ccc(Br)cc1CN(C)CC(=O)Nc1cc([N+](=O)[O-])ccc1OC,inactive
10,CC(C)C(=O)Nc1cccc(NC(=S)NC(=O)C(c2ccccc2)c2ccccc2)c1,inactive
11,CC(CN1CCCCC1)c1ccccc1 (centres undefined),inactive
12,COC(=O)C1CCN(C(=O)NC2CC(=O)N(c3ccc4c(c3)OCCO4)C2)CC1 (centres undefined),inactive
13,CN(C)CCN(C(=O)CN1C(=O)c2ccccc2C1=O)c1nc2cc3c(cc2s1)OCCO3,inactive
14,Cc1ccc(CN2CCN(Cc3ccccc3-c3ccco3)CC2CCO)o1 (centres undefined),inactive
15,c1ccc(C[C@H]2CNCCN2CCC23CC4CC(CC(C4)C2)C3)cc1,inactive
16,CC(C)(C)[C@H]1C=C(C(=O)NCc2ccccc2)O[C@@H](OCc2ccc(CO)cc2)C1,136 (active)
17,CCN1C(=O)[C@H]2[C@@H](c3ccc(-c4ccc(OC)cc4)cc3)N[C@@](Cc3ccccc3)(C(=O)OC)[C@H]2C1=O,inactive
18,COc1ccccc1N1CCN(c2nc(C)cc(=O)[nH]2)CC1,inactive
19,OCCC1CN(Cc2ccccc2-c2ccco2)CCN1Cc1ccsc1 (centres undefined),44 (active)
20,CN(C)CCCN(C(=O)c1ccc(S(=O)(=O)N2CCCCCC2)cc1)c1nc2ccc(Br)cc2s1,inactive
21,Cc1ccc(C(=O)NCC(=O)OCC(=O)NC2CCCCCCC2)cc1,inactive
22,CC1(C)C2CCC13CS(=O)(=O)NC3C2 (centres undefined),inactive

row,Structure (SMILES),B-score
1,C#CCOc1ccc(/C=C2/C(=O)ON=C2C)cc1OCC,inactive
2,CCN(CC(=O)NCc1cccs1)C(=O)c1ccc(OC)c(S(=O)(=O)N2CCOCC2)c1,inactive
3,Cc1ccc(OCC(=O)NCCCNC(=O)c2ccco2)cc1C,inactive
4,CCCc1ccc(OCC(=O)NNC(=S)NC(=O)c2ccco2)cc1,66 (active)
5,O=C(NCCN1C(=O)S/C(=C\c2cccnc2)C1=O)c1ccc(S(=O)(=O)N2CCCC2)cc1,inactive
6,CCc1noc(C)c1C(=O)NNC(=O)c1ccc(F)cc1,inactive
7,O=S(=O)(Oc1ccccc1C(=S)N1CCOCC1)c1ccc(Cl)cc1,inactive
8,Cc1ccc(CNC(=O)Cc2cn(C)c3ccccc23)cc1,inactive
9,S=C(Nc1ccc(Br)cc1)NC1CCN(Cc2ccccc2)CC1,inactive
10,O=C(c1c(F)cccc1F)N1CCN(c2ncc(Br)cn2)CC1,204 (active)
11,Cc1[nH]n(-c2cccc(Cl)c2)c(=O)c1/C=N/n1c(C)nc2ccccc2c1=O,inactive
12,O=S(=O)(NCCc1ccncc1)c1ccccc1,inactive
13,COc1ccc(C(=O)NNC(=S)NC(=O)c2ccccc2[N+](=O)[O-])cc1,inactive
14,CCOc1ccc(OCc2ccc(C(=O)N(C)c3ccccc3)o2)cc1,inactive
15,CCCC(=O)NC(C)C(c1cccs1)N1CCN(c2ccccc2)CC1 (centres undefined),87 (active)
16,Clc1ccc(-c2cc(-c3ccccn3)on2)c(Cl)c1,inactive
17,Cc1ccc(-n2[nH]c(C)c(/C=N/N3C(=O)c4cccc5cccc(c45)C3=O)c2=O)cc1,131 (active)
18,CN(C)C(=O)N1CCNCC1,inactive
19,CCN1C(=O)C(C(=O)NC(C)c2ccccc2)C2CC1(C)Oc1ccccc12 (centres undefined),inactive
20,COc1ccc(N2CCN(C(=O)c3cccs3)CC2)cc1,inactive
21,CC1(C)C=C2[C@H]3CC[C@@H]4[C@@]5(C)CCC(=O)C(C)(C)[C@@H]5CC[C@@]4(C)[C@]3(C)CC[C@@]2(C(=O)O)CC1,inactive
22,CCOc1ccccc1C1CC(c2ccccc2)Nc2nc(N)nn21 (centres undefined),inactive

row,Structure (SMILES),B-score
1,COc1ccc2nc(/N=C(\N)NC(=O)Nc3ccccc3)nc(C)c2c1,inactive
2,CC(C)(C)S(=O)(=O)c1ccccc1-c1noc(-c2ccccc2)c1C(N)=O,inactive
3,O=C1CCN(C(=O)Nc2ccccc2)N1,inactive
4,COc1ccc(Cl)cc1NC(=O)[C@@H]1CCCN1C(=O)c1cccs1,inactive
5,CCNc1nc(SCCOc2ccccc2)nc(N(C)C)n1,inactive
6,CN1C(CC(=O)Nc2ccc(Br)cc2)c2ccccc2CC1(C)C (centres undefined),109 (active)
7,O=C(NCc1cccnc1)c1cnc2ccccc2n1,inactive
8,Cc1onc(-c2ccccc2)c1C(=O)NNC(=S)NC(=O)c1ccc(F)cc1,185 (active)
9,O=C(NCc1ccccc1)C1=C[C@H](C2CC2)C[C@H](OCc2ccc(CO)cc2)O1,inactive
10,CC(NC(=O)COC(=O)c1ccc(Cl)cc1O)c1ccc(F)cc1 (centres undefined),inactive
11,CCCOc1ccc(Cc2c(O)nc(N)[nH]c2=O)cc1C,inactive
12,CCC(C)(C)NC(=O)C(c1ccc(O)cc1)N(Cc1ccco1)C(=O)CCC(=O)Nc1ccccn1 (centres undefined),inactive
13,Clc1ccc(COn2c(-c3ccc(Cl)cc3Cl)nc3ncccc32)cc1,80 (active)
14,CCOc1ccc(N(CC(=O)NCCc2ccc(OC)cc2)S(C)(=O)=O)cc1,inactive
15,Cc1cccc(-c2nc3ccccc3c(=O)n2NC(=O)Cc2ccc(Cl)cc2)c1,inactive
16,O=C(CNS(=O)(=O)c1ccc(Br)s1)N1CCN(C(=O)c2ccco2)CC1,inactive
17,COc1cccc(CNc2nc(C(F)(F)F)nc3ccccc23)c1,inactive
18,CC(=O)c1nc2ccccc2n1Cc1ccccc1,inactive
19,CCN1/C(=C\c2ccc3ccccc3[n+]2CC)Sc2cc(C)ccc21,425 (active)
20,COc1cccc2cc(C(N)=O)/c(=N\NC(=O)c3ccccc3)oc12,inactive
21,CCNS(=O)(=O)c1ccc(NC(=O)Nc2cccc(OC)c2)cc1,54 (active)
